Reference: ChEMBL document CHEMBL1147022, “Studies on synthesis and evaluation of quantitative structure-activity relationship of 10-methyl-6-oxo-5-arylazo-6,7-dihydro-5H-[1,3]azaphospholo[1,5-d][1,4]benzodiazepin-2-phospha-3-ethoxycarbonyl-1-phosphorus dichlorides” (2006)

Columns and labels:
Format in all cases: functional
Parameters in all cases: unit not given here
[1] = system: Candida albicans; assay: Antifungal activity against Candida albicans ATCC 10231
Procedure, shortened: (§1)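 Fungal MIC by standard 2-fold serial dilution in Sabouraud dextrose agar, using compounds diluted from 1 mg/mL DMSO stocks. Plates receive about 10⁶ CFU/mL fungal suspension made from broth cultures, in triplicate, and are kept at 37 °C for 48–72 h. Clotrimazole is the reference drug.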

[2] = system: Bacillus subtilis; assay: Antibacterial activity against Bacillus subtilis ATCC 6633
Procedure, shortened: (§2)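 Agar 2-fold serial dilution MIC on nutrient agar. Test compounds come from 1 mg/mL DMSO stocks. Inoculum is about 10⁷ CFU/mL bacterial suspension prepared from broth cultures. Plates are run in triplicate and incubated at 37 °C for 16–47 h. Ampicillin trihydrate is the reference drug, tested under the same conditions.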

[3] = system: Aspergillus niger; assay: Antifungal activity against Aspergillus niger ATCC 16404; procedure, shortened: as §1
[4] = system: Escherichia coli; assay: Antibacterial activity against Escherichia coli ATCC 445; procedure, shortened: as §2

Compound: CCOC(=O)c1pc(P(Cl)Cl)c2n1[C@@H](N=Nc1ccc(Cl)cc1)C(=O)Nc1ccc(C)cc1-2 (stereo partly drawn)
- -Log MIC [1]: 4.36
- -Log MIC [2]: 4.41
- -Log MIC [3]: 4.51
- -Log MIC [4]: 4.39

Compound: CCOC(=O)c1pc(P(Cl)Cl)c2n1[C@@H](N=Nc1cccc(Cl)c1)C(=O)Nc1ccc(C)cc1-2 (stereo partly drawn)
- -Log MIC [1]: 4.47
- -Log MIC [2]: 4.46
- -Log MIC [3]: 4.68
- -Log MIC [4]: 4.54

Compound: CCOC(=O)c1pc(P(Cl)Cl)c2n1[C@@H](N=Nc1ccc(O)cc1)C(=O)Nc1ccc(C)cc1-2 (stereo partly drawn)
- -Log MIC [1]: 4.06
- -Log MIC [2]: 4.17
- -Log MIC [3]: 4.18
- -Log MIC [4]: 4.11

Compound: CCOC(=O)c1pc(P(Cl)Cl)c2n1[C@@H](N=Nc1ccc([N+](=O)[O-])cc1)C(=O)Nc1ccc(C)cc1-2 (stereo partly drawn)
- -Log MIC [1]: 4.32
- -Log MIC [2]: 4.52
- -Log MIC [3]: 4.45
- -Log MIC [4]: 4.61

Compound: CCOC(=O)c1pc(P(Cl)Cl)c2n1[C@@H](N=Nc1cccc(CC)c1)C(=O)Nc1ccc(C)cc1-2 (stereo partly drawn)
- -Log MIC [1]: 4.61
- -Log MIC [2]: 4.68
- -Log MIC [3]: 4.82
- -Log MIC [4]: 4.88

Compound: CCOC(=O)c1pc(P(Cl)Cl)c2n1[C@@H](N=Nc1ccc(OC)cc1)C(=O)Nc1ccc(C)cc1-2 (stereo partly drawn)
- -Log MIC [1]: 4.24
- -Log MIC [2]: 4.29
- -Log MIC [3]: 4.39
- -Log MIC [4]: 4.26

Compound: CCOC(=O)c1pc(P(Cl)Cl)c2n1[C@@H](N=Nc1cccc(C)c1)C(=O)Nc1ccc(C)cc1-2 (stereo partly drawn)
- -Log MIC [1]: 4.17
- -Log MIC [2]: 4.25
- -Log MIC [3]: 4.31
- -Log MIC [4]: 4.22

Compound: CCOC(=O)c1pc(P(Cl)Cl)c2n1[C@@H](N=Nc1cccc([N+](=O)[O-])c1)C(=O)Nc1ccc(C)cc1-2 (stereo partly drawn)
- -Log MIC [1]: 4.5
- -Log MIC [2]: 4.55
- -Log MIC [3]: 4.56

Compound: CCOC(=O)c1pc(P(Cl)Cl)c2n1[C@@H](N=Nc1ccc(CC)cc1)C(=O)Nc1ccc(C)cc1-2 (stereo partly drawn)
- -Log MIC [1]: 4.52
- -Log MIC [2]: 4.64
- -Log MIC [3]: 4.64
- -Log MIC [4]: 4.58

Compound: CCOC(=O)c1pc(P(Cl)Cl)c2n1[C@@H](N=Nc1cccc(OCC)c1)C(=O)Nc1ccc(C)cc1-2 (stereo partly drawn)
- -Log MIC [1]: 4.78
- -Log MIC [2]: 4.96
- -Log MIC [3]: 4.89
- -Log MIC [4]: 5.04

Compound: CCOC(=O)c1pc(P(Cl)Cl)c2n1[C@@H](N=Nc1ccccc1)C(=O)Nc1ccc(C)cc1-2 (stereo partly drawn)
- -Log MIC [1]: 4.1
- -Log MIC [2]: 4.05
- -Log MIC [3]: 4.12
- -Log MIC [4]: 4.05

Compound: CCOC(=O)c1pc(P(Cl)Cl)c2n1[C@@H](N=Nc1cccc(OC)c1)C(=O)Nc1ccc(C)cc1-2 (stereo partly drawn)
- -Log MIC [1]: 4.39
- -Log MIC [2]: 4.28
- -Log MIC [3]: 4.56
- -Log MIC [4]: 4.3

Compound: CCOC(=O)c1pc(P(Cl)Cl)c2n1[C@@H](N=Nc1cccc(C(=O)O)c1)C(=O)Nc1ccc(C)cc1-2 (stereo partly drawn)
- -Log MIC [1]: 4.32
- -Log MIC [2]: 4.37
- -Log MIC [3]: 4.48
- -Log MIC [4]: 4.36

Compound: CCOC(=O)c1pc(P(Cl)Cl)c2n1[C@@H](N=Nc1ccc(OCC)cc1)C(=O)Nc1ccc(C)cc1-2 (stereo partly drawn)
- -Log MIC [1]: 4.59
- -Log MIC [2]: 4.83
- -Log MIC [3]: 4.74
- -Log MIC [4]: 4.74

Compound: CCOC(=O)c1pc(P(Cl)Cl)c2n1[C@@H](N=Nc1ccc(C)cc1)C(=O)Nc1ccc(C)cc1-2 (stereo partly drawn)
- -Log MIC [1]: 4.09
- -Log MIC [2]: 4.22
- -Log MIC [3]: 4.22
- -Log MIC [4]: 4.17

Compound: CCOC(=O)c1pc(P(Cl)Cl)c2n1[C@@H](N=Nc1cccc(O)c1)C(=O)Nc1ccc(C)cc1-2 (stereo partly drawn)
- -Log MIC [1]: 4.11
- -Log MIC [2]: 4.22
- -Log MIC [3]: 4.25
- -Log MIC [4]: 4.2
